From ChEMBL document CHEMBL1132488, “On the bioactive conformation of NAN-190 (1) and MP3022 (2), 5-HT(1A) receptor antagonists” (J Med Chem, 1999) come the findings set out here.

Test [1] relates to Rattus norvegicus. In words: Effect on 8-OH-DPAT-Induced LLR(lower lip retraction) in rats at a dose of 4 mg/kg. In kind it is functional. In outline:
(§1)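 Male Wistar rats, groups of 6. Compound given ip in 1% Tween 80 45 min before 8-OH-DPAT 1 mg/kg sc. Lower incisor visibility scored 0/0.5/1 at 15, 30 and 45 min after agonist, summed (max 3). Mean ± SEM; Newman–Keuls test; ED50 with range.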

The test system of test [2] is Rattus norvegicus. Kind of test: Induction of LLR(lower lip retraction) by the compound in rats at a dose of 8 mg/kg. In kind it is functional. The gist of the method:
(§2)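 Male Wistar rats, groups of 6, given compound alone ip as 1% Tween 80 suspension. Lower incisor visibility scored 0/0.5/1 at 15, 30 and 45 min after dosing, summed (max 3 per rat). Mean ± SEM versus vehicle, Newman–Keuls test; ED50 with range.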

Test [3] has as its system Rattus norvegicus. In words: Induction of LLR(lower lip retraction) by the compound in rats at a dose of 16 mg/kg. It counts as functional. The gist of the method: as §2
For test [4], the species on record is Rattus norvegicus. In words: Effect on 8-OH-DAPT- induced behavioral syndrome(FT: forepaw treading) by the compound in reserpine pretreated rats at a dose of 2. In kind it is functional.
Test [5] is filed under the species Rattus norvegicus. In words: Induction of behavioral syndrome(FT: forepaw treading) by the compound in reserpine pretreated rats at a dose of 2. In kind it is functional.
The species named for test [6] is Rattus norvegicus. Kind of test: Effective dose of the required to inhibit symptoms produced by 8-OH-DPAT. In kind it is functional. The gist of the method: (§3)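 Reserpinized male Wistar rats (reserpine 1 mg/kg sc, 18 h before), groups of 6. Compound given ip in 1% Tween 80 60 min before 8-OH-DPAT 5 mg/kg sc. FBP/FT rated 0–3 at 3, 6, 9, 12 and 15 min after agonist, summed (max 15). Mean ± SEM; Newman–Keuls test; ED50 with range.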

The species entered for test [7] is Rattus norvegicus. Kind of test: Induction of behavioral syndrome(FBP: flat body posture) by the compound in reserpine pretreated rats at a dose of 2. It counts as functional. In outline: (§4)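 Male Wistar rats (260–300 g), groups of 6, given reserpine 1 mg/kg sc 18 h before test. Compounds given ip as 1% Tween 80 suspension. FBP and FT rated 0–3 in 45-s sessions every 3 min, starting 3 min after dosing. Score summed over 5 periods (max 15 per symptom). Mean ± SEM; Newman–Keuls test.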

The subject of test [8] is Rattus norvegicus. Kind of test: Effect on 8-OH-DPAT-Induced LLR(lower lip retraction) in rats at a dose of 16 mg/kg. In kind it is functional. The gist of the method: as §1
For test [9], the species on record is Rattus norvegicus. Kind of test: Effect on 8-OH-DAPT- induced behavioral syndrome(FT: forepaw treading) by the compound in reserpine pretreated rats at a dose of 4. In kind it is functional. The gist of the method:
as §3

For test [10], the species on record is Rattus norvegicus. Kind of test: Effect on 8-OH-DAPT- induced behavioral syndrome(FBP: flat body posture) by the compound in reserpine pretreated rats at a dose of 4. It counts as functional. The gist of the method: as §3
Test [11] deals with Rattus norvegicus. In words: Induction of LLR(lower lip retraction) by the compound in rats at a dose of 4 mg/kg. In kind it is functional. In outline: as §2
Test [12] has as its system Rattus norvegicus. Kind of test: Effect on 8-OH-DPAT-Induced LLR(lower lip retraction) in rats at a dose of 8 mg/kg. It counts as functional. The gist of the method:
as §1

The species entered for test [13] is Rattus norvegicus. Kind of test: Effect on 8-OH-DAPT- induced behavioral syndrome(FBP: flat body posture) by the compound in reserpine pretreated rats at a dose of 8. It counts as functional. The gist of the method: as §3
The species entered for test [14] is Rattus norvegicus. In words: Dose Inducing behavioral syndrome(FBP: flat body posture) by the compound in reserpine pretreated rats. In kind it is functional. In outline: as §4
Test [15] is filed under the species Rattus norvegicus. In words: Induction of behavioral syndrome(FT: forepaw treading) by the compound in reserpine pretreated rats at a dose of 4. In kind it is functional. In outline: (§5)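 Male Wistar rats (260–300 g) were given reserpine 1 mg/kg sc in saline 18 h before testing. Test compound was then given alone ip as a 1% Tween 80 suspension (2 mL/kg). FBP and FT were each scored 0–3 and summed (maximum 15). n=6 per group; mean ± SEM; Newman–Keuls test.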

For test [16], the target named is T1, 5-hydroxytryptamine receptor 1A (Rattus norvegicus, UniProt P19327).
T1 sequence (P19327 whole entry): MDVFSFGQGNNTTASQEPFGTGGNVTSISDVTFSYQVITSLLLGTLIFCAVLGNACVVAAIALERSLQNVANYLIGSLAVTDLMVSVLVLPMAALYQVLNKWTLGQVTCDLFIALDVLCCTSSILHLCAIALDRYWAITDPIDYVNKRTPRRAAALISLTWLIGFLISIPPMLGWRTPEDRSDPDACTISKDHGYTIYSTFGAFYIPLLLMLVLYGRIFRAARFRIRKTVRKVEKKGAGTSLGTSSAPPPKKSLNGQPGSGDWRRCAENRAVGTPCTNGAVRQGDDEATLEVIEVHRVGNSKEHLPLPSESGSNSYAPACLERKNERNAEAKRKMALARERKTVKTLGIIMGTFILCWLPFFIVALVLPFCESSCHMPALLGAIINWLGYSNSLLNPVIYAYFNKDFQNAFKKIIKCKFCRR
In words: Ability to displace [3H]8-OH-DPAT from 5-hydroxytryptamine 1A receptor. In outline: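 Rat hippocampal membranes, [3H]8-OH-DPAT radioligand. Ki from at least three competition experiments, each with 10–14 drug concentrations run in triplicate. Ki calculated with the Cheng–Prusoff equation.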

The species entered for test [17] is Rattus norvegicus. In words: Induction of behavioral syndrome(FBP: flat body posture) by the compound in reserpine pretreated rats at a dose of 8. It counts as functional. The gist of the method:
as §5

The species entered for test [18] is Rattus norvegicus. In words: Induction of behavioral syndrome(FT: forepaw treading) by the compound in reserpine pretreated rats at a dose of 8. It counts as functional. In outline: as §5
Test [19] is filed under the species Rattus norvegicus. In words: Effect on 8-OH-DAPT- induced behavioral syndrome(FBP: flat body posture) by the compound in reserpine pretreated rats at a dose of 2. In kind it is functional.
Test [20] is filed under the species Rattus norvegicus. Kind of test: Induction of behavioral syndrome(FBP: flat body posture) by the compound in reserpine pretreated rats at a dose of 4. It counts as functional. The gist of the method:
as §5

For test [21], the species on record is Rattus norvegicus. Kind of test: Dose Inducing behavioral syndrome(FT: forepaw treading) by the compound in reserpine pretreated rats. In kind it is functional. The gist of the method:
as §4

Test [22] is filed under the species Rattus norvegicus. Kind of test: Effect on 8-OH-DAPT- induced behavioral syndrome(FT: forepaw treading) by the compound in reserpine pretreated rats at a dose of 8. It counts as functional. The gist of the method:
as §3

Test [23] is filed under the species Rattus norvegicus. Kind of test: Effect on 8-OH-DAPT- induced behavioral syndrome(FBP: flat body posture) by the compound in reserpine pretreated rats at a dose of 32; FBP mean score. In kind it is functional. In outline:
as §3

The species named for test [24] is Rattus norvegicus. Kind of test: Effect on 8-OH-DAPT- induced behavioral syndrome(FT: forepaw treading) by the compound in reserpine pretreated rats at a dose of 32; FT mean score. In kind it is functional. The gist of the method:
as §3

The species named for test [25] is Rattus norvegicus. Kind of test: Effect on 8-OH-DAPT- induced behavioral syndrome(FBP: flat body posture) by the compound in reserpine pretreated rats at a dose of 8; FBP mean score. It counts as functional. The gist of the method:
as §3

Test [26] is filed under the species Rattus norvegicus. Kind of test: Dose Inducing behavioral syndrome(FBP: flat body posture) by the compound in reserpine pretreated rats. It counts as functional. The gist of the method: as §4
Test [27] deals with Rattus norvegicus. In words: Effect on 8-OH-DPAT-Induced LLR(lower lip retraction) in rats at a dose of 32 mg/kg. In kind it is functional. In outline: as §1
The species entered for test [28] is Rattus norvegicus. Kind of test: Effect on 8-OH-DAPT- induced behavioral syndrome(FT: forepaw treading) by the compound in reserpine pretreated rats at a dose of 16; FT mean score. It counts as functional. The gist of the method: as §3
The species entered for test [29] is Rattus norvegicus. Kind of test: Effect on 8-OH-DAPT- induced behavioral syndrome(FBP: flat body posture) by the compound in reserpine pretreated rats at a dose of 16; FBP mean score. In kind it is functional. The gist of the method: as §3
The species named for test [30] is Rattus norvegicus. In words: Induction of behavioral syndrome(FBP: flat body posture) by the compound in reserpine pretreated rats at a dose of 16; FBP mean score. It counts as functional. In outline: as §4
The species named for test [31] is Rattus norvegicus. Kind of test: Induction of behavioral syndrome(FT: forepaw treading) by the compound in reserpine pretreated rats at a dose of 32; FT mean score. It counts as functional. In outline: as §5
For test [32], the species on record is Rattus norvegicus. Kind of test: Induction of behavioral syndrome(FBP: flat body posture) by the compound in reserpine pretreated rats at a dose of 32; FBP mean score. In kind it is functional. The gist of the method: as §5
The species named for test [33] is Rattus norvegicus. Kind of test: Induction of behavioral syndrome(FBP: flat body posture) by the compound in reserpine pretreated rats at a dose of 8; FBP mean score. In kind it is functional. In outline:
as §5

The test system of test [34] is Rattus norvegicus. Kind of test: Induction of LLR(lower lip retraction) by the compound in rats at a dose of 32 mg/kg. It counts as functional. In outline:
as §2

Test [35] concerns Rattus norvegicus. In words: Induction of LLR(lower lip retraction) by the compound in rat at a dose of 8 mg/kg; LLR score. In kind it is functional. The gist of the method:
as §2

The species entered for test [36] is Rattus norvegicus. Kind of test: Induction of behavioral syndrome(FT: forepaw treading) by the compound in reserpine pretreated rats at a dose of 16; FT mean score. In kind it is functional. The gist of the method: as §5
Test [37] is filed under the species Rattus norvegicus. Kind of test: Dose Inducing behavioral syndrome(FT: forepaw treading) by the compound in reserpine pretreated rats. It counts as functional. The gist of the method:
as §4

For test [38], the species on record is Rattus norvegicus. In words: Induction of behavioral syndrome(FT: forepaw treading) by the compound in reserpine pretreated rats at a dose of 8; FT mean score. In kind it is functional. In outline:
as §5

For test [39], the species on record is Rattus norvegicus. Kind of test: Effect on 8-OH-DAPT- induced behavioral syndrome(FT: forepaw treading) by the compound in reserpine pretreated rats at a dose of 8; FT mean score. It counts as functional. The gist of the method:
as §3

Usually Ki stands for a measure of affinity in units of concentration, obtained from inhibition or displacement. With `COc1ccccc1N1CCN(C2CCC(N3C(=O)c4ccccc4C3=O)CC2)CC1` (stereo not given), the LLR score in the test with Rattus norvegicus [1] is 2; in the test with Rattus norvegicus [2], 1; in the test on Rattus norvegicus [3], 1.2; with Rattus norvegicus [8], 0.6; in the test with Rattus norvegicus [11] it was 1.3; in the test on Rattus norvegicus [12], 1.5. The FT mean score in the test filed under Rattus norvegicus [4] came out at 6.2; in the test listed under Rattus norvegicus [5], 0.1; in the test filed under Rattus norvegicus [9], 4.2; in the test filed under Rattus norvegicus [15] it was 0.2; in the test filed under Rattus norvegicus [18] it was 0.2; in the test listed under Rattus norvegicus [22] it was 1. In addition, the ED50 came to 7.5 mg/kg in the test listed under Rattus norvegicus [6], 6.3 in the test listed under Rattus norvegicus [14] and 2.3 mg/kg in the test listed under Rattus norvegicus [21]. In addition, the FBP mean score in the test filed under Rattus norvegicus [7] worked out at 0.1; in the test filed under Rattus norvegicus [10] it was 8.8; in the test listed under Rattus norvegicus [13], 5.6; in the test filed under Rattus norvegicus [17], 0.2; in the test listed under Rattus norvegicus [19], 9.8; in the test listed under Rattus norvegicus [20], 0.2. In test [16], this compound returned an inhibitory constant (Ki) of 8 nM.
Turning to `O=C1c2ccccc2C(=O)N1C1CCC(N2CCc3ccccc3C2)CC1` (stereo not given), the FBP mean score came out at 11.8 in the test listed under Rattus norvegicus [23]; 11 in the test filed under Rattus norvegicus [25]; 10.3 in the test listed under Rattus norvegicus [29]; 0.5 in the test filed under Rattus norvegicus [30]; 0.3 in the test filed under Rattus norvegicus [32]; 0.3 in the test filed under Rattus norvegicus [33]. Moreover, the FT mean score in the test filed under Rattus norvegicus [24] amounted to 4.3; in the test filed under Rattus norvegicus [28], 5.7; in the test listed under Rattus norvegicus [31], 0.1; in the test listed under Rattus norvegicus [36] it was 0.1; in the test listed under Rattus norvegicus [38], 0.1; in the test listed under Rattus norvegicus [39], 7.5. Also, the LLR score in the test with Rattus norvegicus [3] stood at 0.2; in the test with Rattus norvegicus [27], 2.3; with Rattus norvegicus [8], 2.5; with Rattus norvegicus [12], 2.3; in the test with Rattus norvegicus [34], 0.3; with Rattus norvegicus [35], 0.1. The results for the ED50 in the test listed under Rattus norvegicus [26], in the test filed under Rattus norvegicus [6] and in the test listed under Rattus norvegicus [37] were more than 32 mg/kg, more than 32 mg/kg and 13.5 mg/kg, respectively. In addition, the Ki in test [16] was 34 nM.
Compound `O=C1c2ccccc2C(=O)N1CCCCN1CCc2ccccc2C1` came in with a Ki in [16] of 355 nM.
